ChEMBL document CHEMBL4007404, “Identification of High-Potency Human TLR8 and Dual TLR7/TLR8 Agonists in Pyrimidine-2,4-diamines” (J Med Chem, 2017)
Activity calls are given as the source filed them. No cut-off for these calls is given here.

Legend:
[1] = target: T1, Toll-like receptor 7 (Homo sapiens, UniProt Q9NYK1); assay: Agonist activity at human TLR7 expressed in HEK293 cells co-expressing secreted alkaline phosphatase assessed as induction of NF-kappaB/AP-1 promoter activity by measuring increase in secreted alkaline phosphatase level by spectrophotometric method; assay type: cell-based
T1 sequence (Q9NYK1 whole entry): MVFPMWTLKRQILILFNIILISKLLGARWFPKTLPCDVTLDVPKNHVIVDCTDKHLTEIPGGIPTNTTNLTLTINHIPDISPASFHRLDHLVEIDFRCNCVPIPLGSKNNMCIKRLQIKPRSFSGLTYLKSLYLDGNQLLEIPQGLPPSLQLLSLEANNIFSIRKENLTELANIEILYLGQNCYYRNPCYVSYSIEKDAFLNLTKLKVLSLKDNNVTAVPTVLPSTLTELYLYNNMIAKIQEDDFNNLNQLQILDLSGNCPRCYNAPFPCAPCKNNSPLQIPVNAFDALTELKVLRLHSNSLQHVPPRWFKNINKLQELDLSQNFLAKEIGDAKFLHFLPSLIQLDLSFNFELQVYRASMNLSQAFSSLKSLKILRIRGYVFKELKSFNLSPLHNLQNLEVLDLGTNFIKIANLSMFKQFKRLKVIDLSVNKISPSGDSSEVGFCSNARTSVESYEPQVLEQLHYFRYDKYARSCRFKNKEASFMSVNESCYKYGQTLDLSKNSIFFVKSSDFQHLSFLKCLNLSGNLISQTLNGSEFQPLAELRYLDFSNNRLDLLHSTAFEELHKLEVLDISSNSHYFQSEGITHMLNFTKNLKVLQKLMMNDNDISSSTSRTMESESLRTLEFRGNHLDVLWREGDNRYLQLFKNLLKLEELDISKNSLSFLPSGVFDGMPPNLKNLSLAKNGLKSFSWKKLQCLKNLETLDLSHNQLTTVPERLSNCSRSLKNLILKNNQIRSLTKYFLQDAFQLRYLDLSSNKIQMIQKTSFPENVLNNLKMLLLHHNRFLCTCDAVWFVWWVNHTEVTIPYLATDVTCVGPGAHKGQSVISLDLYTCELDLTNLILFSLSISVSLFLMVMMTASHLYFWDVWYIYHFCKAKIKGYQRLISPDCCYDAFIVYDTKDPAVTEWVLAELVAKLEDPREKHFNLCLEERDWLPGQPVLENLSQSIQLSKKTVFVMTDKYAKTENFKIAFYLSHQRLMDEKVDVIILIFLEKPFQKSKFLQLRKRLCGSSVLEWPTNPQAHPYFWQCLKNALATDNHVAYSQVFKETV
Method in brief: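 HEK293 cells stably co-transfected with the relevant human TLR (2, 3, 4, 5, 7, 8 or 9) plus an NF-κB/AP-1-driven secreted alkaline phosphatase reporter, kept in selection medium. Cells at ~10⁵ cells/ml were exposed to graded concentrations of stimuli in 384-well format, liquid-handler assisted. Supernatant sAP was read at 620 nm with an alkaline phosphatase-specific chromogen.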

[2] = target: T2, Toll-like receptor 8 (Homo sapiens) (UniProt Q9NR97); assay: Agonist activity at TLR8 in human PBMC assessed as induction of IFN-gamma production after 16 hrs by multiplexed immunoassay
T2 sequence (whole entry): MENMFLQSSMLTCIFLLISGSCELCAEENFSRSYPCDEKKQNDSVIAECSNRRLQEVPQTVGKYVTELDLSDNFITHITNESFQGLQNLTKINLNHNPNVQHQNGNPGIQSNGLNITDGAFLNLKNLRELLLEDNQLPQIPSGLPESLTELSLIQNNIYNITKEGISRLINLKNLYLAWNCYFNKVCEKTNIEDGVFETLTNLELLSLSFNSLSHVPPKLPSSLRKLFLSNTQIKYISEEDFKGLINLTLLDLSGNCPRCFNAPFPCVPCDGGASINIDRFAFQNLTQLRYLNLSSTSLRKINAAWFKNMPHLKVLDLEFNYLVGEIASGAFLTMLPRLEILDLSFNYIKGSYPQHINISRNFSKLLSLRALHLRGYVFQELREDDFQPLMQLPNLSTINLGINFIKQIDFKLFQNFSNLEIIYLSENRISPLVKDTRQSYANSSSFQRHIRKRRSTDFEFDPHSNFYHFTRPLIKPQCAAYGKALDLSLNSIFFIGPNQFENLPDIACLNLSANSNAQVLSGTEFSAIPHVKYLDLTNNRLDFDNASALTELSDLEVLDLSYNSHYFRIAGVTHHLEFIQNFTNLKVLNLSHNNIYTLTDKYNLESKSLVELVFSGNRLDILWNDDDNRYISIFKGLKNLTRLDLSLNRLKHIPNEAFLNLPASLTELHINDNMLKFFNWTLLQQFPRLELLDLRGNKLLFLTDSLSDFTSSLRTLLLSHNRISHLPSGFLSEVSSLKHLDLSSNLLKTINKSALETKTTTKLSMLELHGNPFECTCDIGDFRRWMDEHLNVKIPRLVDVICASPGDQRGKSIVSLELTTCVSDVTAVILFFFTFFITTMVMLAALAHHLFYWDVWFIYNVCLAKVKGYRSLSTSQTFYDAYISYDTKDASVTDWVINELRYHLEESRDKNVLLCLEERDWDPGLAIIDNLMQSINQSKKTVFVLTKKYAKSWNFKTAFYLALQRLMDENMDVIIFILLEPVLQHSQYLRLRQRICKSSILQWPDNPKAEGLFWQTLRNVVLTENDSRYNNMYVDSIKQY
Method in brief: (§1)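 Fresh human PBMCs were isolated from venous blood in cell preparation tubes. They were stimulated at 10^5 cells per well for 16 h with graded compound concentrations. Supernatants were taken off by centrifugation and assayed in duplicate on a 41-analyte magnetic bead cytokine/chemokine multiplex panel. Panel analytes include IFN-α2, IFN-γ, IL-12 (p40) and TNF-α.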

[3] = target: T2, Toll-like receptor 8 (Homo sapiens); assay: Agonist activity at TLR8 in human PBMC assessed as induction of IL-12p40 production after 16 hrs by multiplexed immunoassay; method in brief: as §1
[4] = target: T2, Toll-like receptor 8 (Homo sapiens); assay: Agonist activity at TLR8 in human PBMC assessed as induction of TNF-alpha production after 16 hrs by multiplexed immunoassay; method in brief: as §1
[5] = target: T3, Toll-like receptor 7 (Homo sapiens) (UniProt Q9NYK1); assay: Agonist activity at human TLR7 expressed in HEK293 cells co-expressing secreted alkaline phosphatase assessed as induction of NF-kappaB/AP-1 promoter activity by measuring increase in secreted alkaline phosphatase level at 100 uM by spectrophotometric method; assay type: cell-based
T3 sequence (whole entry): T1 sequence (Q9NYK1 whole entry)

[6] = target: T3, Toll-like receptor 7 (Homo sapiens); assay: Agonist activity at TLR7 in human PBMC assessed as induction of IFN-alpha production after 16 hrs by multiplexed immunoassay; method in brief: as §1
[7] = target: T2, Toll-like receptor 8 (Homo sapiens); assay: Agonist activity at human TLR8 expressed in HEK293 cells co-expressing secreted alkaline phosphatase assessed as induction of NF-kappaB/AP-1 promoter activity by measuring increase in secreted alkaline phosphatase level at 100 uM by spectrophotometric method; assay type: cell-based
Method in brief: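 HEK293 cells stably co-transfected with human TLR8 and NF-κB/AP-1-driven secreted alkaline phosphatase, kept in selection medium. Cells seeded at ~10⁵ cells/ml in 384-well plates with graded stimulus concentrations. Supernatant sAP read spectrophotometrically at 620 nm with an alkaline phosphatase-specific chromogen. TLR-2/-3/-4/-5/-9 reporter lines served as counter-screens.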

Row | SMILES | EC50 [1] | further results
1 | CCCCNc1nc(N)nc(C)c1CCCn1cncn1 | 1160 nM | 
2 | CCCCNc1nc(N)nc(C)c1CCCN1CCN(C)CC1 | 251 nM | 
3 | CCCCNc1nc(N)nc(C)c1CCCN(C)C | 958 nM | 
4 | CCCCNc1nc(N)nc(C)c1CCCN1CCCCC1 | 710 nM | Activity [2]: Active; Activity [3]: Active; Activity [4]: Active
5 | CCCCNc1nc(N)nc(C)c1CCc1ccccc1 | 2820 nM | 
6 | CCCCNc1nc(N)nc(C)c1CCCC(C)(C)O | 2890 nM | 
7 | CCCCNc1nc(N)nc(C)c1CCCCO | 1020 nM | 
8 | C#Cc1c(C)nc(N)nc1NCCCC |  | Activity [5]: inactive
9 | CCCCNc1nc(N)nc(C)c1CCC(C)(C)O | 3260 nM | 
10 | CCCCNc1nc(N)nc(C)c1CCCN1CCNCC1 | 1640 nM | 
11 | CCCCNc1nc(N)nc(C)c1CCCN1CCSCC1 | 714 nM | 
12 | CCCCNc1nc(N)nc(C)c1CCCN1C(=O)c2ccccc2C1=O | 1290 nM | 
13 | CCCCNc1nc(N)nc(C)c1C#C[Si](C)(C)C |  | Activity [5]: inactive
14 | CCCCNc1nc(N)nc(C)c1CCCN1CCOCC1 | 46 nM | 
15 | CCCCNc1nc(N)nc(C)c1CCCn1ccc2ccccc21 | 140 nM | 
16 | CCCCNc1nc(N)nc(C)c1CCCn1c(C)nc2ccccc21 | 379 nM | Activity [2]: Active; Activity [3]: Active; Activity [4]: Active; Activity [6]: Active
17 | CCCCNc1nc(N)nc(C)c1CCCCCc1ccccc1 | 265 nM | 
18 | CCCCNc1nc(N)nc(C)c1CCCC1CCCCC1 | 1100 nM | Activity [7]: inactive
19 | CCCCNc1nc(N)nc(C)c1CCCc1ccccc1 | 194 nM | Activity [2]: inactive; Activity [6]: Active

Row | SMILES | EC50 [1] | further results
20 | CCCCNc1nc(N)nc(C)c1C | 3400 nM | 
21 | CCCC#Cc1c(C)nc(N)nc1NCCCC |  | Activity [5]: inactive
22 | CCCCNc1nc(N)nc(C)c1CCCN1CCCC1 | 562 nM | 
23 | CCCCNc1nc(N)nc(C)c1CCCN(C)CCOC | 1240 nM | 
24 | CCCCNc1nc(N)nc(C)c1CCCN(CC)CC |  | Activity [5]: inactive
25 | CCCCNc1nc(N)nc(C)c1CCCCN1CCOCC1 | 1400 nM | 
26 | CCCCCc1c(C)nc(N)nc1NCCCC | 510 nM | 
27 | CCCCNc1nc(N)nc(C)c1C#CCc1ccccc1 |  | Activity [7]: inactive; Activity [5]: inactive
28 | CCCCNc1nc(N)nc(C)c1C#CCN1CCOCC1 |  | Activity [5]: inactive
29 | CCCCNc1nc(N)nc(C)c1CCCC | 590 nM | 
30 | CCCCNc1nc(N)nc(C)c1CCCCc1ccccc1 | 262 nM | 
31 | CCCCNc1nc(N)nc(C)c1CCCN1CCN(C(=O)OC(C)(C)C)CC1 |  | Activity [5]: inactive
32 | CCCCNc1nc(N)nc(C)c1C#CCN1CCCCC1 |  | Activity [5]: inactive
33 | CCCCNc1nc(N)nc(C)c1CCCN1CCCCCC1 | 730 nM | 
34 | CCCCNc1nc(N)nc(C)c1CC | 1270 nM | 
35 | CCCCNc1nc(N)nc(C)c1CCCN1CCN(c2ccccc2)CC1 | 1160 nM | 
36 | CCCCNc1nc(N)nc(C)c1CCCN1Cc2ccccc2C1 | 375 nM | Activity [2]: Active; Activity [3]: Active; Activity [4]: Active
37 | CCCCNc1nc(N)nc(C)c1CCCn1cccn1 | 398 nM | 
